# Hits are enriched below; roughly 3.5% of the tested compounds scored in any of these assays.
# FN deposit inh = inhibitors of fibronectin matrix deposition, primary screen, AH1F cells, Alexa488-fibronectin fluorescence, plate reader; AH1F fibroblasts, overnight; inhibition, % at 12.6 µM; hit rate 0.086% among 350,000;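 active means mean inhibition across replicates of 30% or more, regardless of how many single replicates reach that level; inconclusive means mean under 30% yet at least half of replicates reach 30%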
#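 Test system: AH1F fibroblast monolayer depositing Alexa488-labelled fibronectin into matrix. Input: 10000 cells per well. Technique: fluorescence, ex 485 nm, em 525 nm. Buffer or medium: DMEM plus 2% serum, read in PBS. Timing: 1 h cell adhesion before compound, then overnight fibronectin incubation. Compound: single dose, pinned. Read-out basis: inhibition from reduced deposited-fibronectin fluorescence.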
# PglD inh = C. jejuni PglD acetyltransferase inhibitors, primary screen, biochemical, DTNB colorimetric, single point. inhibition, % at 12.5 µM. purified PglD enzyme, DTNB colorimetric CoA detection. hit rate 0.098% among 360,000. UDP-N-acetylbacillosamine N-acetyltransferase PglD (Campylobacter jejuni); in the data active means inhibition above about 16%, passing the limit was not always enough; inconclusive means no clear call, values can overlap the other calls
# rRNA inh HTS = reduced GFP signal of wild-type E. coli, primary screen, bacterial rRNA inhibitor project, GFP/RFP fluorescence, OD600, single point | GFP signal change (wild-type ribosome), % (concentration not given with the values) | E. coli WT GFP vs humanized-ribosome RFP mutants, 24 h; active compounds read low; DMSO median 0, no signal -100 | hit rate 1.6% among 350,000 | AID 720706, 2013;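 active means significant combined selectivity score with lowered wild-type GFP, culture density cut under 30%, mutant RFP and density less affected; inactive means any of these conditions unmet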
# HIV Env fusion = inhibitors of HIV-1 Env-driven cell-cell fusion, primary screen, HeLa-JRFL effector, CEM21 target cells, luciferase; hit rate 1.1% among 360,000; inhibition, % at 12.3 µM;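 active means mean replicate inhibition score of at least 50 and every replicate individually at or above 50; inconclusive means only one of the two criteria met; inactive means mean below 50 and not all replicates reaching 50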
# DENV2 CPE = inhibitors of DENV2 cytopathic effect, primary screen, cell-based, plate reader, single concentration; DENV2-infected cells, cytopathic effect rescue; CPE inhibition, % at 9.99 µM; hit rate 1.7% among 350,000; AID 651640, 2012; in the data active means CPE inhibition above about 20%, passing the limit was not always enough; inconclusive means no clear call, values can overlap the other calls; tested in BHK-21 cells
# PGC1a acetyl inh = inhibitors of PGC1a acetylation signal, primary screen, cell-based, U2OS, AlphaScreen, inhibitor mode | hit rate 0.17% among 350,000 | AlphaScreen anti-acetyl-lysine; with virally co-expressed GCN5 acetyltransferase | inhibition, % at 15.6 µM;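 active means every replicate shows inhibition of at least 40%; inconclusive means mean inhibition at least 40% but some replicate below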
# Numbers stand for hits; . = inactive; ? = inconclusive; / = no result given; [ ] = dose if it differs, or a comment.
SMILES,FN deposit inh,PglD inh,rRNA inh HTS,HIV Env fusion,DENV2 CPE,PGC1a acetyl inh
C[C@H](CO)N1C[C@H](C)[C@@H](CN(C)C(=O)C2CC2)OCc2ccccc2-c2c(n(C)c3ccccc23)C1=O,.,.,.,.,.,.
Cn1cnc(S(=O)(=O)N2CC[C@@H]3[C@@H](CO)Nc4ccc(-c5ccccc5)cc4[C@@H]32)c1,.,.,.,/,.,.
O=C(NCc1ccccc1)[C@H]1[C@H](CO)[C@H]2Cn3c(cccc3=O)[C@@H]1N2Cc1cccnc1,/,.,.,/,.,.
C[C@@H]1CN([C@@H](C)CO)C(=O)Cc2cc(NC(=O)C3CCCCC3)ccc2O[C@H]1CN(C)Cc1ccc(C(F)(F)F)cc1,.,.,.,.,.,.
CC1(C(=O)NS(=O)(=O)c2ccc(Cl)s2)CCN1C(=O)C1(c2ccccc2)CCCC1 (stereo not drawn),.,.,-31,.,.,.
CN1c2ccc(Br)cc2[C@H]2[C@H](CCN2C(=O)C2CC2)[C@H]1CO,.,.,.,/,.,.
Cc1noc(C)c1NC(=O)N(C)C[C@H]1Oc2ccc(N(C)C)cc2C(=O)N([C@@H](C)CO)C[C@@H]1C,/,.,.,.,.,.
CC(C)CNC(=O)C1(C)CCCN1C(=O)c1cncc(Br)c1 (stereo not drawn),.,.,.,.,26,.
O=C(Cc1ccc(Cl)cc1)Nc1cc(S(=O)(=O)N2CCOCC2)ccc1N1CCCC1,.,/,-26,.,.,.
CC(C)CC#Cc1ccc2c(c1)O[C@@H](CN(C)Cc1ccc3c(c1)OCO3)[C@H](C)CN([C@H](C)CO)S2(=O)=O,.,.,.,.,.,53
C[C@@H]1CCCCO[C@@H](CN(C)C(=O)CCCN(C)C)[C@H](C)CN([C@H](C)CO)C(=O)c2cc(NC(=O)CCCN(C)C)ccc2O1,.,.,.,.,.,.
O=C(O)c1ccccc1NS(=O)(=O)c1ccc(N/N=C/c2ccc(O)c(O)c2)c([N+](=O)[O-])c1,.,/,-25,.,.,/
CC(=O)Oc1ccc2c(=O)c(Oc3ccccc3)c(C)oc2c1OC(C)=O,.,.,-17,.,.,.
C[C@H](CO)N1C[C@H](C)[C@@H](CN(C)Cc2ccc3c(c2)OCO3)OCCCC[C@H](C)Oc2ccc(N(C)C)cc2C1=O,/,/,.,/,124,.
N=C1/C(=C/c2ccc(-c3cccc(C(=O)O)c3)o2)C(=O)N=C2SC=C(c3ccccc3)N12,/,/,-20.7,.,.,/
Cc1ccc(S(=O)(=O)N(C)C[C@@H]2Oc3c(NC(=O)c4ccncc4)cccc3C(=O)N([C@H](C)CO)C[C@H]2C)cc1,/,.,.,.,.,.
C[C@H]1CN([C@@H](C)CO)C(=O)c2cc(C3=CCCCC3)cnc2O[C@H]1CN(C)Cc1ccccc1F,.,.,.,.,.,.
O=S(=O)(NCC[C@@H]1CC[C@@H](NS(=O)(=O)c2ccccc2Cl)[C@@H](CO)O1)c1ccc(Cl)cc1,/,.,.,.,.,.
Nc1[nH]c(C(=O)c2ccccc2)c(-c2ccccc2[N+](=O)[O-])c1C(=O)NCCc1c[nH]c2ccccc12,.,/,-38,.,.,/
C[C@H]1CN([C@@H](C)CO)C(=O)c2cccc(NC(=O)c3cnccn3)c2O[C@H]1CN(C)Cc1ccc(Cl)c(Cl)c1,/,.,.,.,23,.
CC(C)(C)OC(=O)NOCC(=O)N(CC(=O)c1ccccc1)Cc1ccccc1,.,.,.,.,28.7,.
CCCNC(=O)Nc1ccc2c(c1)OC[C@H](C)N(CC1CCCC1)C[C@H](C)[C@@H](OC)CN(C)C2=O,.,/,/,/,.,.
COc1cc(C(=O)NCc2ccco2)cc(OC)c1OC,.,/,/,.,/,/
COc1cc(-c2cc(OC)c(O)c(OC)c2)cc(OC)c1O,.,.,.,78,.,.
COc1ccc(NC(=O)N(C)C[C@@H]2Oc3ccc(NC(=O)Nc4ccc5c(c4)OCO5)cc3C(=O)N([C@H](C)CO)C[C@@H]2C)cc1,/,.,.,/,.,.
SMILES,FN deposit inh,PglD inh,rRNA inh HTS,HIV Env fusion,DENV2 CPE,PGC1a acetyl inh
O=C1c2cccc3c2N(CCC3)C(=O)C1(F)c1ccccc1 (stereo not drawn),.,.,-17,.,.,.
COc1ccc([Si](C)(C)[C@@H]2[C@@H](CCO)O[C@]3(C(=O)N(Cc4ccccc4)c4ccc(N5CCOC5=O)cc43)[C@H]2C)cc1,/,.,/,.,.,.
C[C@@H]1CN([C@H](C)CO)C(=O)c2c(c3ccccc3n2C)-c2ccccc2CO[C@H]1CN(C)S(=O)(=O)c1ccsc1,.,.,.,.,.,.
CCC(=O)Nc1ccc2c(c1)C(=O)N(C)[C@H]1CC[C@@H](CC(=O)NCCN3CCCCC3)O[C@@H]1CO2,.,.,.,.,.,.
CCC(=O)N1C[C@H](C)[C@H](OC)CN(C)C(=O)c2cc(NC(=O)NC3CCCC3)ccc2OC[C@@H]1C,.,/,.,/,39,.
CC(=O)C1=C(c2ccccc2)OC(N)=C(C#N)C1c1ccccc1F (stereo not drawn),.,/,-46.6,.,/,/
C[C@H](CO)N1C[C@H](C)[C@H](CN(C)C(=O)c2cccc(F)c2)Oc2cc(-c3cccnc3)ccc2S1(=O)=O,.,.,.,.,.,.
C[C@H]1CN([C@@H](C)CO)C(=O)c2cc(NS(=O)(=O)c3ccc(F)cc3)ccc2O[C@@H]1CN(C)S(=O)(=O)c1ccc(F)cc1,/,.,.,.,54,.
O=C1C=CCCN1S(=O)(=O)/C=C/c1ccccc1,/,/,/,.,.,59
Cc1oc2c(CN3CCCC3)c(O)ccc2c(=O)c1-c1ccc(Br)cc1,/,.,-28,/,.,.
COCC(=O)N1C[C@@H](C)[C@H](OC)CN(C)C(=O)c2ccc(NC(=O)NC(C)C)cc2OC[C@@H]1C,.,.,.,/,.,.
COc1ccc(S(=O)(=O)N(C)C[C@@H]2Oc3ncc(-c4cc5ccccc5o4)cc3C(=O)N([C@H](C)CO)C[C@@H]2C)cc1,/,.,/,69.3[16.7 µM],.,.
Cc1cc(NO)c(C(C)C)cc1N=O,.,/,/,66.5,.,/
COc1ccc2c3c(n(C)c2c1)[C@H](CO)N(C(C)=O)CC31CCN(C(=O)Nc2ccc(F)cc2)CC1,/,/,.,/,/,/
CC1=Nc2ccccc2N=C(NC(=O)CSC(=S)N2CCN(C)CC2)C1c1ccccc1 (stereo not drawn),.,.,.,.,.,.
COc1cccc(/C=N/NC(=S)Nc2cccc(S(=O)(=O)N(C)C)c2)c1,.,.,-18,.,.,.
NNC(=O)COc1ccccc1[N+](=O)[O-],.,/,.,.,.,.
COc1ccc(OC)c(NC(=O)N2CCCc3ccccc32)c1,.,.,.,/,.,/
CCC(=O)c1ccc(OCC(=O)Nc2nc(C)cs2)cc1,/,.,-27,.,.,.
CC(C)C[C@@]12C(=O)N(c3ccc(Br)cc3)C(=O)N1[C@H](c1ccc(Br)cc1)[C@@H]1C(=O)N(C(C)(C)C)C(=O)[C@@H]12,.,.,.,80,.,.
O=C(c1ccccc1)[C@@H]1[C@@H](C(=O)c2ccc(F)cc2)[C@@]2(C(=O)Nc3ccccc32)[C@H]2c3ccccc3C=CN12,.,.,.,70.7,.,.
C[C@H](NC(=O)C[C@@H]1CC[C@@H]2[C@H](COC[C@@H](O)CN2C(=O)Nc2ccccc2)O1)c1ccccc1,.,.,.,/,.,.
